Runt-SMMHC FRET: blocks binding of human RUNX1 Runt domain to CBFb-SMMHC | actives 0.74% (n = 220,000) | inhibition, % at 20 µM | Q01196+Q13951 | Cerulean-Runt/Venus-CBFb-SMMHC FRET ratio 530/480, 1 h;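 active = mean inhibition across duplicate retests at 20 µM reaching about 50%, limit read from the data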;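 also: 0% = DMSO wells and 100% = wells with excess untagged CBFb-SMMHC; inhibitors lower the FRET ratio by blocking Runt binding to CBFb-SMMHC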
Hck-Nef inh: inhibitors of human Hck kinase activated by Nef | Recombinant Hck-YEEI plus Nef, Z-Lyte FRET kinase assay | AID 463187 | actives 0.68% (n = 220,000) | P08631 | inhibition, % at 20 µM;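 active = Hck-Nef kinase inhibition above about 50%, limit read from the data; inactive = inhibition below that limit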;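 also: 0% = DMSO with Hck plus Nef and 100% = Hck alone without Nef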
Target sequence (P08631 whole entry, looked up): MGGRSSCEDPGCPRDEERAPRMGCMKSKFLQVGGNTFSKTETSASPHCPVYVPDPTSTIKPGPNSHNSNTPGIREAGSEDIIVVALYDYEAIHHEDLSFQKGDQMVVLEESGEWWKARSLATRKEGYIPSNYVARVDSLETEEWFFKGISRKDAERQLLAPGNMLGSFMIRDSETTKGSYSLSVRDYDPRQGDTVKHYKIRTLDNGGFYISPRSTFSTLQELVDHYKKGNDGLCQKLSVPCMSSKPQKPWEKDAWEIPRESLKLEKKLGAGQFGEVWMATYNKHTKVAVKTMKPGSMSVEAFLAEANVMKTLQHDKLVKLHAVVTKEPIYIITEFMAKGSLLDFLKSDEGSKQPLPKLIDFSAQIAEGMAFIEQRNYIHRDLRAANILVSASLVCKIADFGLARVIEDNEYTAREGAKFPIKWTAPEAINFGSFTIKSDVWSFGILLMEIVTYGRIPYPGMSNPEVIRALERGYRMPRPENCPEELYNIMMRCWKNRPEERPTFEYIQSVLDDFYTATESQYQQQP
Runt-CBFb FRET: inhibitors of human RUNX1 Runt domain binding to CBFb; Q01196+Q13951; Cerulean-Runt/Venus-CBFb FRET ratio 530/480, 1 h; inhibition, % at 20 µM; actives 0.46% (n = 220,000);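 active = inhibition over about 50% at 20 µM in the single-dose screen, limit read from the data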;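 also: 0% = DMSO wells and 100% = excess unlabeled CBFb competitor control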
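System: Cerulean-labeled Runt domain protein | Quantity: 100 nM of each labeled protein | Schedule: 1 h compound exposure, room temperature | Detection: Fluorescence energy transfer, 422 nm excitation, 530/480 nm emission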
RanGTP-Imp inh: disruptors of Ran-importin-beta complex formation – biochemical, FRET, CFP-Ran, YFP-importin-beta, homogeneous, primary screen. inhibition, % (concentration not given with the values). cell-free CFP-Ran/YFP-importin-beta FRET ratio. AID 2216. actives 1.1% (n = 300,000);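 active = more than half of the replicate wells show a fall in the fluorescence ratio signal beyond about 16%, limit read from the data, passing the limit was not always enough; inconclusive = exactly half of the replicate wells pass the set limit; inactive = fewer than half of replicates pass the limit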;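 also: 0% = DMSO wells and 100% = Ran loaded with GDP instead of GTP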
Active calls of the source: *; ? = inconclusive; / = no result shown; + = active, no number. An excerpt weighted towards active compounds, which were near 1.7% of everything screened.

SMILES | Runt-SMMHC FRET | Hck-Nef inh | Runt-CBFb FRET | RanGTP-Imp inh
COCCn1c(=NC(=O)c2ccc3c(c2)OCO3)c(C#N)cc2c(=O)n3cccc(C)c3nc21 | 118* | 2 | 105* | 43*
CCNc1nc(NC(C)(C)C)nc(N2CCCCC2)n1 | 1 | -4 | 0 | -4
CCOC(=O)/C(C#N)=C1/C=CN(c2ccccc2)C=N1 | 2 | -1 | -1 | 2
COc1ccc(/C=C2\SC(=O)N(CC(=O)NC3C=CS(=O)(=O)C3)C2=O)cc1 (centres undefined) | / | / | / | 2
CCOCCCNC(=S)NCCCNc1nc2c(C)c(C)ccc2cc1C#N | 38 | 35 | 10 | /
N=C1/C(=C\c2ccc(-c3cc(Cl)cc(Cl)c3)o2)C(=O)N=C2SC=C(c3ccccc3)N12 | -27 | 5 | -6 | 4
COc1cccc(/C=N\NC(=O)c2ccc(Cn3cc(Br)c([N+](=O)[O-])n3)o2)c1O | -11 | 29 | 2 | -1
COC(=O)C1=C(C(=O)OC)C2C(C)=CC(C)=CN2C(C(=O)OC)=C1C(=O)OC (centres undefined) | 9 | 3 | 2 | 72*
O=C(CC1S/C(=N/N=C/c2c[nH]c3ccccc23)NC1=O)Nc1ccccc1 (centres undefined) | -3 | 1 | -1 | -2
COc1cccc2cc(-c3csc(CCn4nc(C)cc4C)n3)c(=O)oc12 | -3 | 2 | -3 | 2
COc1ccc(F)cc1S(=O)(=O)Nc1cc2c3c(c1)CCC(=O)N3CCC2 | / | / | / | 0
CCOC(=O)C1(CCc2ccccc2)CCN(Cc2ccc(C(=O)OC)cc2)CC1 | / | / | / | 6
COc1ccc(CCNC2=C(Cl)C(=O)N(CCc3ccccc3)C2=O)cc1OC | 55* | 1 | -2 | -1
CCCN1CCN(CC(=O)Nc2nnc(CC)s2)CC1 | / | / | / | 2
CCOC(=O)C1=C(COC(=O)c2cc(Br)c(Br)s2)NC(=O)NC1C (centres undefined) | / | / | / | 2
O=C(O)CN1C(=O)C2C3CC(C2C1=O)C1C(c2ccc(F)cc2)c2sc(=O)[nH]c2SC31 (centres undefined) | 26 | 24 | 33 | 79*
COc1ccc(C(=O)NN=C2CCCC2)cc1 | / | / | / | 28*
Cc1cc(=O)oc2c3c4c(cc12)OCCN4CCC3 | / | 72* | 4 | 143*
CCOC(=O)C1=C(O)/C(=C/c2ccc(C)o2)SC1=NC(=O)c1ccccc1C | / | 55* | / | /
COCCNC(=O)c1cccc(OC2CCN(Cc3ccc(Cl)c(F)c3)CC2)c1 | / | / | / | -3
CCC(C)c1ccccc1N1CC(C(=O)Nc2cccc(S(=O)(=O)N3CCOCC3)c2)CC1=O (centres undefined) | / | / | / | -2
CCC12CCCN3CCc4c(n(c5ccccc45)C(O)(C(=O)OC)C1)C32 (centres undefined) | 0 | 3 | 22 | 114*
CC(=O)c1cc2ccc(O)cc2oc1=O | 81* | + | 10 | 148*
COc1ccccc1C(=O)N/C(=N/c1nc(C)cc(C)n1)Nc1ccccc1 | 1 | -5 | -1 | 1
COc1ccc(CC(=O)N2CCc3cc(OC)c(OC)cc3C2O)cc1OC (centres undefined) | -8 | 29 | 1 | -1
SMILES | Runt-SMMHC FRET | Hck-Nef inh | Runt-CBFb FRET | RanGTP-Imp inh
N#CC1=C(N)NC(SCC(=O)O)=C(C#N)C12CCCC2 | -2 | 2 | 1 | 6
O=C(c1cc(F)c(F)cc1Cl)N1CCN(c2ncccn2)CC1 | / | / | / | 0
Cc1cc(N2CCOCC2)nc(SCc2ccc(Cl)cc2Cl)n1 | -8 | -1 | -4 | -2
CC1(C)CC(=O)CC(=Nc2ccc(C(=O)O)cc2)C1 | 3 | 1 | 0 | 45*
Cc1cc(/C=C2\SC(=S)N(C)C2=O)c(C)n1-c1cccc(O)c1 | -48 | -9 | -15 | 36*
O=C1NC(=S)S/C1=C\c1coc2ccccc2c1=O | -8 | 88* | -2 | 2
COc1ccccc1Nc1nc2ccc(C)cc2cc1C#N | -72 | 2 | -9 | 9
COc1ccc(C2CC(c3cccs3)=NN2c2nc(-c3ccccc3)cs2)cc1OC (centres undefined) | -7 | 3 | 11 | 56*
O=C(Nc1cccc(O)c1)c1cccc(C(=O)Nc2cccc(O)c2)c1 | / | / | / | -1
N#Cc1cc2c(=O)n3ccccc3nc2n(-c2ccc(Cl)cc2)c1=O | 90* | 173* | 47 | /
N=c1c(C(=O)NCC2CCCO2)cc2c(=O)n3ccccc3nc2n1Cc1cccnc1 (centres undefined) | 57* | 128* | 18 | 182*
COc1ccc2c(c1)O[C@@H](c1ccc3c(c1)OCO3)[C@H](OC(=O)Nc1cc(OC)c(OC)c(OC)c1)C2=O | -2 | -2 | -4 | /
CC(/C=C/c1ccco1)=N\NC(=O)CNc1cccc(C)c1 | -7 | 18 | -1 | -4
O=C(NNc1c2ccccc2nc2ccccc12)c1ccccc1Cl | / | / | / | 27*
CCOC(=O)c1cc2c(=O)n3ccccc3nc2n(CCCOC)c1=NC(=O)c1ccncc1 | 92* | 34 | 65* | 0
CCOC(=O)c1cc2c(=O)n3ccccc3nc2n(Cc2ccco2)c1=NC(=O)c1ccccc1OC | 86* | 19 | 89* | 62*
COc1ccc(-n2c(O)c(C=Nc3ccccc3)c3ccccc3c2=O)cc1 | 90* | 20 | 7 | ?
COc1ccc(C(=O)CCC(=O)N2CCN(c3cc(C)ccc3C)CC2)cc1 | / | / | / | 4
Cc1cc2cc(C=C(C#N)C#N)c(Cl)nc2cc1C | -20 | 8 | -10 | -8
Nc1ccc2[nH]ncc2c1 | 57* | 4 | 20 | ?
COCCCNC(=O)/C(C#N)=C/c1c(N2CCN(c3ccccc3)CC2)nc2c(C)cccn2c1=O | / | / | / | 32*
COc1cc(C2C(C#N)=C(N)Oc3cc(O)ccc32)cc(OC)c1OC (centres undefined) | -19 | 2 | 12 | 69*
NS(=O)(=O)c1ccc(CCNC(=O)CCCCCn2c(=S)[nH]c3ccc(Br)cc3c2=O)cc1 | -5 | 50* | -4 | -2
Cc1cc(-n2c(C)cc(C(=O)CSc3ncnc4ccccc34)c2C)no1 | 110* | 5 | 34 | 0
CN(C(=O)c1ccnn1C)C1CCCN(Cc2ccccc2F)C1 (centres undefined) | / | / | / | 0
SMILES | Runt-SMMHC FRET | Hck-Nef inh | Runt-CBFb FRET | RanGTP-Imp inh
N=c1oc2cc(O)ccc2cc1C(=O)Nc1ccc(Cl)cc1 | / | / | / | 170*
Cc1cccn2c(=O)c3cc(S(=O)(=O)c4ccc(F)cc4)c(=N)n(Cc4ccco4)c3nc12 | 81* | 18 | 10 | 84*
Cc1sc(NC(=S)NC(=O)c2ccco2)c(C#N)c1C | 15 | 49 | 35 | 0
O=C1OCC2=C1C(c1ccccc1)CC(=O)N2c1ccc(F)cc1 (centres undefined) | -2 | -3 | 2 | -2
Cc1cc(C)c(NC(=O)C2CCN(c3cnccn3)CC2)c(C)c1 | -2 | 2 | -1 | -7
N=c1c(C(=O)NCC2CCCO2)cc2c(=O)n3ccccc3nc2n1Cc1ccco1 (centres undefined) | / | / | / | 73*
Cc1ccc2[nH]c3ccccc3c(=O)c2c1 | / | / | / | 114*
O=C(NCc1ccco1)c1cc2ccccc2o1 | 2 | 0 | -3 | -1
Cc1cc(-c2csc(NCc3ccccc3)n2)c(C)n1C | -21 | 65* | 2 | /
Cc1ccc(-n2c(=O)cc(N3CCc4ccccc4C3)[nH]c2=O)cc1 | 2 | 17 | 2 | 40*
O=C(CC1S/C(=N/N=C/c2ccco2)NC1=O)Nc1ccccc1 (centres undefined) | 17 | -1 | 2 | 139*
CCCCc1cc(=O)oc2cc(O)cc(O)c12 | 61* | -41 | 35 | 5

Compound activity: PubChem BioAssay, several laboratories
